Screening data as filed in PubChem BioAssay.
CCR6 antag: antagonists of human CCR6 receptor; actives 0.49% (n = 340,000); inhibition, % at 20 µM; P51684; AID 493098; CHO-K1 CCR6 PathHunter beta-arrestin, luminescence, CCL20-stimulated;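 active = compounds whose inhibition of the agonist-driven luminescence signal at 20 µM reaches about 50%, limit read from the data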;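 also: cells stimulated with CCL20 at 14 nM final; plate controls were DMSO with CCL20 for no effect and DMSO without agonist for full effect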
CXCR6 inh: inhibitors of human CXCR6 receptor. O00574. CHO-K1 PathHunter CXCR6 beta-arrestin, luminescence. inhibition, % at 20 µM. actives 0.36% (n = 360,000). AID 602244; in the data active = inhibition above about 34%, passing the limit was not always enough;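 also: antagonist mode with CXCL16 agonist at 10 nM final; 0% = 10 nM CXCL16 with DMSO and 100% = unstimulated wells without agonist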
APJ antagonist: antagonists of human APJ apelin receptor; inhibition, % at 20 µM; CHO-K1 APJ beta-arrestin complementation, luminescence; P35414; actives 0.32% (n = 330,000);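 active = inhibition above about 40% at 20 µM, limit read from the data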;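 also: cells challenged with 10 nM apelin-13 agonist together with compound; plate controls were apelin-13 plus DMSO wells for no effect and DMSO wells lacking apelin-13 for full effect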
Target sequence (P35414 whole entry, looked up): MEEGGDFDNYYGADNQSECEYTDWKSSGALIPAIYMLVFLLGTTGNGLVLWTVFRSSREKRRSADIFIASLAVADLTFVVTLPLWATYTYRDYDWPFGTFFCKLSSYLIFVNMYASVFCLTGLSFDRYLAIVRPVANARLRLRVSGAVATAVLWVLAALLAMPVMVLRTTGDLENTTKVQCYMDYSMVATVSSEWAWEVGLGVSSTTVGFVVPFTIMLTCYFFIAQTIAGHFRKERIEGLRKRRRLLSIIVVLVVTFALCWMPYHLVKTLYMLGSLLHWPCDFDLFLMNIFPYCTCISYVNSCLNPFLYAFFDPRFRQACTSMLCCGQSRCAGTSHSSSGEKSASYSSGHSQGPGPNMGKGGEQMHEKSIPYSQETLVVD
PKA-R2B activ: activators of human PKA-R2B complex; activation, % at 11.4 µM; P22694+P31323; actives 0.079% (n = 340,000); PKA-R2B holoenzyme dissociation, Cy5-IP20 fluorescence polarization; R2B truncated from residue 108, S112A mutant; 0% DMSO only, 100% 113 µM cGMP;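 active = activation above a cutoff set at the mean over all compounds plus 3 SD, cut at about 18% in these data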;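 also: higher means more holoenzyme dissociation and a rise in polarization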
PKA-R1A act: activates the PKA-R1A holoenzyme complex. P00514+P68181. PKA-R1A dissociation, Cy5-IP20 fluorescence polarization; scaled: DMSO 0%, 113 µM cGMP 100%. activation, % at 11.4 µM. actives 0.083% (n = 340,000);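 active = percent activation above the mean of all tested compounds plus 3 SD, cut at about 19% in these data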;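 also: higher means more PKAc released from R1A so a rise in polarization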
APJ agonist: agonists of human APJ apelin receptor | P35414 | CHO-K1 APJ PathHunter beta-arrestin, luminescence; 0% DMSO wells, 100% apelin | activation, % at 20 µM | actives 0.11% (n = 330,000);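 active = activation more than six SD over the plate average, tested at 20 µM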;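 also: 0% = DMSO alone and 100% = apelin-13 at 10 nM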
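Test system – PathHunter CHO-K1 APJ (AGTRL-1) beta-arrestin reporter cells · Input – 1000 cells/well · Compound – single test compound dose, 20 µM final, 1% DMSO · Times – compound stimulation 90 min at 25 °C, detection 60 min · Technique – beta-gal luminescence · Read-out basis – APJ–arrestin association signal · Control set – negative DMSO alone, positive Apelin-13 at 10 nM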
* = called active by the depositor; . = no result shown. This is a sample that favours compounds with a hit; in the whole collection about 0.88% have one here.

SMILES	CCR6 antag	CXCR6 inh	APJ antagonist	PKA-R2B activ	PKA-R1A act	APJ agonist
CN(C)C(=O)CSc1cccc2cccnc12	66*	55*	35	-6	-8	-7
Cc1ccc(NC2=C/C(=N\S(=O)(=O)c3cccs3)c3ccccc3C2=O)c(C)c1	59*	33	24	-7	3	-6
O=[N+]([O-])c1ccc(N/N=C/c2cccc(O)c2O)c(S(=O)(=O)N2CCOCC2)c1	72*	55*	58*	-4	5	-7
CCCCn1c(Nc2ccccc2)nc2ccccc21	2	-4	13	6	-9	0
CCCCc1ccc(-c2csc(/C(C#N)=C\c3ccc(C)o3)n2)cc1	4	-1	-5	-6	1	-5
Cc1ccc(CNC(=S)Nc2cc(C(=O)O)ccc2C)cc1	-7	0	8	-1	-3	-1
O=C(CSc1nnc(NC2CC2)s1)c1ccc[nH]1	4	6	3	0	1	-2
O=C1CCC2c3[nH]c4ccccc4c3CCN12 (stereo not given)	.	3	.	-5	-1	.
CC1(c2ccccc2)NC(=O)N(Cc2ccc([N+](=O)[O-])cc2)C1=O (stereo not given)	17	-2	2	7	-4	2
N#Cc1cccc(C(=O)Nc2cccc(S(=O)(=O)N3CCCC3)c2)c1	3	-1	10	-12	-15	-1
CCCOc1ccc(C(=O)NNC(=S)NC(=O)c2ccco2)cc1	70*	37	9	-3	-1	-3
Cc1ccccc1-c1nnc(SCC(=O)NC2CCCC2)n1C	2	-1	13	-7	2	-3
CC(C)C(C(=O)NC1CCCC1)N(CC1CCCO1)C(=O)CNS(=O)(=O)c1ccc(F)cc1 (stereo not given)	7	3	20	-12	-4	-1
O=[N+]([O-])c1cc(Cl)cc(/C=N\Nc2ccccn2)c1O	74*	78*	20	6	-6	-7
CCOC(=O)CS(=O)(=O)c1nc(-c2ccc(F)cc2)cc(C(F)(F)F)n1	52*	67*	35	-4	-13	-1
CC1(C)OC(c2ccccc2)=C/C(=C/C=C2C(=O)c3ccccc3C2=O)O1	59*	46*	36	7	2	-7
Cc1c(N2C(=O)/C(=C\c3ccccc3O)SC2=S)c(=O)n(-c2ccccc2)n1C	18	26	3	-4	-6	-1
CCc1ccc(S(=O)(=O)/N=C2\C=C(Nc3ccc(O)cc3)C(=O)c3ccccc32)cc1	57*	41*	25	0	0	-7
CN(C)c1ccc(-c2csc(C(O)c3ccc(F)c(F)c3)n2)cc1 (stereo not given)	.	-15	.	.	.	.
COCCCN1C(=O)C(=O)/C(=C(/O)c2ccc(S(=O)(=O)N3CCOCC3)cc2)C1c1ccc(C(C)C)cc1 (stereo not given)	0	3	-15	4	-4	-1
COc1cc(/C=C/C(=O)c2ccc([N+](=O)[O-])o2)ccc1O	75*	15	-54	4	-4	2
Nc1c(Br)cc2c(c1Br)C(O)c1ccccc1-2 (stereo not given)	1	0	.	-6	2	.
CC(C)(C)c1cc(C(c2cccnc2)N2CCN(CCO)CC2)cc(C(C)(C)C)c1O (stereo not given)	62*	27	23	-3	4	4
Cc1ccc(NC(=O)CCSc2nnc(C)s2)cc1	4	4	21	-14	2	-3
CCCCOc1cccc(C(=O)NC(=S)Nc2cccc(C(F)(F)F)c2)c1	51*	30	24	4	-8	-4
O=C(/C=C/c1ccncc1)c1ccc(NC(=O)c2ccccc2F)cc1	69*	40	.	-2	-5	.
C=CCNc1nc(C(=O)OCC(=O)Nc2ccc(S(N)(=O)=O)cc2)cs1	10	4	-17	-1	-2	7
COc1ccc(CC(=O)OCC(=O)Nc2ncc(Cl)c(C)c2Cl)cc1	8	7	13	-12	-1	-4
CCN(CC)C(=O)c1ccc(-c2ccccc2)cc1	5	-3	-8	-6	-6	-3
Cc1ccc(Cc2cnc(N3C(=N)SC(c4ccccc4)C3=O)s2)cc1 (stereo not given)	62*	29	-8	-4	-3	-3
